Most compounds without a hit are left out; they make up all but 4% or so of the library.
OX1R antag-1: human HCRTR1 antagonism. 330,000 compounds, 0.43% hits. O43613. CHO/OX1R cells, Fluo-8 calcium fluorescence, orexin A. AID 434989. inhibition, % at 5 µM;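 active = inhibition above its plate's threshold, mean inhibition of all tested compounds on the plate plus 3 SD, cut at about 37% in these data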;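 also: 0% = orexin A challenge wells and 100% = SB-334867-A antagonist wells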
Target sequence (O43613 whole entry, looked up): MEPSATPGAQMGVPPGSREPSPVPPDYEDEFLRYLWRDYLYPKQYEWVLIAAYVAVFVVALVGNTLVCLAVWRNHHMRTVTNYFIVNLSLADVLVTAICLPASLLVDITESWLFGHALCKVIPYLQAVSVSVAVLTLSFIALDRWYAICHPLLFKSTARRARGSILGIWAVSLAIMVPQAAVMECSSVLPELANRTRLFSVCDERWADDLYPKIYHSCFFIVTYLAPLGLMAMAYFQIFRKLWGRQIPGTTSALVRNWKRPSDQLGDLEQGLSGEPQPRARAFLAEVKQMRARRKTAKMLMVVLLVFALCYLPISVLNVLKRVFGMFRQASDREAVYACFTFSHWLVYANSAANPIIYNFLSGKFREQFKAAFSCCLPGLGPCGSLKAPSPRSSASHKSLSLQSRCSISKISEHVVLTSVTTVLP
TAAR1 agonist: human TAAR1 agonism; CHO RD-HGA16 TAAR1, Fluo-8 calcium fluorescence; vehicle wells 0%, saturating PEA agonist 100%; activation, % at 3 µM; 360,000 compounds, 0.99% hits;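 active = activation above the mean activation of all test compounds in the run plus 3 SD, cut at about 38% in these data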
Target sequence (Q96RJ0 whole entry, looked up): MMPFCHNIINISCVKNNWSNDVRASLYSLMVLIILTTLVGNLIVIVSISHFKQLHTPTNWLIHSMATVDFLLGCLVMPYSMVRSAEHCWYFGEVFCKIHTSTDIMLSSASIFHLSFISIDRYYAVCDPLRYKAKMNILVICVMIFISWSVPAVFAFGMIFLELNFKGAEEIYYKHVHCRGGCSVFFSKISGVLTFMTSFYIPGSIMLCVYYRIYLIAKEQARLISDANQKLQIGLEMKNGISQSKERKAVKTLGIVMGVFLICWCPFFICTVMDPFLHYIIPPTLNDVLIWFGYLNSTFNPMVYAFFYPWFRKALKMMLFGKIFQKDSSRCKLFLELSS
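Test system: RD-HGA16 (CHO) cells co-expressing Gα16 and hTAAR1 / Benchmarks: DMSO vehicle as 0%, PEA at EC100 as 100% / Repeats: no replicates (n 1) / Measure: % activation from peak over basal fluorescence ratio, DMSO-to-PEA scaled / Timing: 17-24 h plating, Fluo-8 75 min 37 °C, 30 min RT / Technique: kinetic Fluo-8 calcium fluorescence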
NTR1 ag: NTR1 (human) agonism | P30989 | NTR1-U2OS beta-arrestin-GFP spot imaging, agonist mode | activation, % at 20 µM | 330,000 compounds, 0.17% hits;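 active = activation at or above 40% of the spot to cytoplasm intensity ratio, with at least 20 cells analyzed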;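 also: 0% = DMSO without peptide and 100% = 100 nM NTR1 peptide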
OX1R antag-2: blocks the human orexin 1 receptor. O43613. OX1R-expressing cells, FRET antagonist read-out. inhibition, % at 6.6 µM. 330,000 compounds, 1.8% hits. AID 485270; in the data active = inhibition mostly above about 38%, no sharp cut-off; inactive = mostly below about 40%;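 also: 0% = agonist challenge alone and 100% = reference antagonist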
TAAR1 antag: human TAAR1 antagonism; Q96RJ0; CHO RD-HGA16 TAAR1, Fluo-8 calcium fluorescence, antagonist; inhibition, % at 3 µM; 360,000 compounds, 1.5% hits; AID 624466;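 active = inhibition above a per-plate cutoff, the mean inhibition of test compounds on that plate plus 3 SD, cut at about 49% in these data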;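 also: 0% = DMSO plus EC80 beta-PEA response and 100% = DMSO alone without agonist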
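Material: RD-HGA16 CHO cells with stable hTAAR1 and Gα16; Dosing: single nominal final test compound concentration of 3 µM; Schedule: seeding 17-24 h prior, 75-min 37 °C, 30-min RT dye loading; Detection: kinetic Fluo-8 calcium fluorescence measurement; Measure: % inhibition from peak post-agonist over basal fluorescence ratio; Benchmarks: vehicle and agonist controls.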
CHO parental Ca: counter-screen for OX1R antagonists: effect in parental CHO cells | 330,000 compounds, 0.63% hits | parental CHO-K1, ATP-induced calcium, Fluo-8 fluorescence | inhibition, % at 5.6 µM;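 active = inhibition above that plate's mean sample inhibition plus 3 SD, cut at about 26% in these data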;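 also: 0% = ATP-challenged DMSO wells and 100% = DMSO wells without ATP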
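Material: parental CHO cells / Compound: single nominal dose of 5.6 µM per compound / Signal: Fluo-8 fluorescence / Replicates: singlicate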
* marks the source's active call; other numbers are inactive results; / = no result given.

SMILES | OX1R antag-1 | TAAR1 agonist | NTR1 ag | OX1R antag-2 | TAAR1 antag | CHO parental Ca
Cc1cccn2c(=O)c3cc(C(=O)NCC4CCCO4)c(=N)n(Cc4cccnc4)c3nc12 (stereo not given) | -24.2 | 5.5 | 0.9 | 60.0* | 6.1 | -3.3
Cc1cc(NC(=O)c2c(F)cccc2Cl)n(-c2nc3ccccc3[nH]2)n1 | -17.5 | 5.6 | 12.2 | 27.9 | 50.2* | -4.1
COCCN(CCOC)C(=O)[C@@H](Cc1ccccc1)NC(=O)[C@H]1O[C@@H](n2ccc(N)nc2=O)[C@H](O)[C@@H]1O | / | 0.3 | / | / | -16.4 | /
COC(=O)c1sccc1S(=O)(=O)Nc1ccc(Cl)cc1 | -23.2 | 5.7 | 0.2 | 8.0 | -1.4 | -16.6
CCOC(=O)c1cc2c(=O)n3ccccc3nc2n(C(C)C)c1=NC(=O)c1ccco1 | -23.6 | 4.7 | 10.1 | 28.9 | 3.0 | -8.2
CCOC(=O)CCN1C(=O)c2ccccc2Sc2ncccc21 | -23.1 | 1.2 | 0.8 | -4.5 | -1.4 | -7.3
CC(C)(C)c1cccc(C2(O)C(=O)c3ccccc3C2=O)c1O | -15.6 | -0.9 | 1.2 | 0.4 | -5.6 | -5.0
COC(=O)C1CCN(C(=O)COC(=O)CSc2ccc(C(N)=O)cc2[N+](=O)[O-])CC1 | -6.7 | 0.8 | -0.6 | 37.1* | -11.7 | -1.5
Cc1ccc(CNc2ncnc3cc(Cl)ccc23)cc1 | -16.4 | 0.4 | 1.7 | 31.4 | 16.3 | 35.4*
Cc1cccn2c(=O)c(/C=C(\C#N)C(=O)NCc3ccco3)c(N3CCCC(C)C3)nc12 (stereo not given) | -34.8 | 5.3 | 1.3 | 21.7 | 4.3 | -31.9
COc1ccc(OCC(=O)Nc2ccncc2)cc1 | -3.6 | 4.5 | 0.8 | 17.1 | -16.1 | 0.8
O=C1c2cccc3c(N4CCCCC4)ccc(c23)C(=O)N1c1ccccn1 | 51.1* | 12.8 | -0.2 | 47.7 | 6.3 | 30.7
C=CC[C@H](CC(=O)N(CCO)Cc1ccccc1)C(=O)N[C@@H](C)COC(=O)[C@@H](CC=C)Cc1ccc(F)cc1 | 3.4 | 20.3 | 0.4 | 24.8 | 53.6* | -16.7
CC(=O)c1ccc(NC(=O)Nc2ccc(NS(=O)(=O)c3ccc(C)cc3)cc2)cc1 | 23.7 | 6.3 | 4.8 | 10.5 | 55.5* | -2.7
O=C(Cn1cnc2cc([N+](=O)[O-])ccc2c1=O)Nc1ccccc1-c1ccccc1 | -22.5 | -1.3 | 1.5 | 48.5* | -4.5 | -23.2
ONC(=Nc1ccccc1)c1ccc(Cl)cc1 | -10.3 | 3.5 | -0.6 | 2.9 | 5.8 | -10.9
O=C(CCN1C(=O)c2ccc([N+](=O)[O-])cc2C1=O)Nc1nccs1 | -13.6 | 1.7 | -0.9 | 72.4* | 1.9 | 2.6
COc1cccc(C(O)c2nccn2Cc2ccccc2)c1OC (stereo not given) | / | 2.1 | -0.1 | / | -10.5 | /
CCOC(=O)/C=c1\s/c(=C(\C#N)C(N)=O)n(-c2ccccc2)c1=O | -11.5 | 0.0 | -0.5 | 57.1* | 1.8 | -8.7
O=C(CSc1ccc2ccccc2n1)NCc1ccc2c(c1)OCO2 | -6.2 | 1.5 | 2.0 | 53.5* | -1.7 | -26.8
O=C(CN1C(=O)S/C(=C\c2ccccc2)C1=O)NNC(=O)c1ccccc1O | 8.7 | -0.8 | 2.0 | 41.9 | -1.5 | 9.6
COc1ccc(O)c(C(=O)c2cc(C(=O)NCCc3ccccc3)c(=O)n(CCc3ccccc3)c2)c1 | -3.6 | 2.5 | 2.2 | 36.5 | 51.3* | -1.2
COC(=O)c1cc2c(c3c4ccccc4n(S(=O)(=O)c4ccccc4)c13)C(=O)N(Cc1ccc(C(F)(F)F)cc1)C2 | / | 0.1 | / | / | -20.2 | /
COc1cc2nc(N(CCCN(C)C)C(=O)c3ccc(S(=O)(=O)N4CCc5ccccc54)cc3)sc2cc1OC | -17.7 | 39.9* | 1.0 | 9.1 | -9.0 | -13.9
Cc1cc(C(=O)COC(=O)c2ccncc2)c(C)n1CCc1ccc(F)cc1 | -12.0 | 48.4* | 2.6 | -1.1 | 9.8 | 4.0
SMILES | OX1R antag-1 | TAAR1 agonist | NTR1 ag | OX1R antag-2 | TAAR1 antag | CHO parental Ca
CC1CCCC(C)N1C(=O)Cn1cnc2cc([N+](=O)[O-])ccc2c1=O (stereo not given) | -12.7 | 2.1 | 0.2 | 114.0* | 17.5 | -24.4
CCOc1ccccc1NC(=O)c1ccc2[nH]c(C)c(C)c2c1 | -15.9 | -5.7 | 1.7 | 72.5* | 1.0 | -22.2
C=CCN1C(=O)C2(OCCO2)c2cc(C)ccc21 | -26.0 | 0.6 | -1.6 | 4.5 | -6.3 | -0.8
COc1cc2ccccc2cc1C(=O)Nc1nccs1 | -9.2 | 5.8 | -2.1 | 63.8* | 40.3 | -22.2
CCCCNc1c(-c2ccc(OC)c(SC3CCCCC3)c2)nc2cnccn12 | -9.1 | / | 21.3 | 25.2 | / | 7.2
CCOc1cccc2cc(-c3nnc(NCc4ccco4)s3)c(=O)oc12 | -1.4 | 4.5 | -0.6 | 45.7* | 25.0 | -13.0
COc1cccc(/C=N/NC(=O)c2ccc(N3CCCC3=O)cc2)c1 | -13.3 | 2.5 | 3.2 | 18.6 | 8.1 | -4.1
CCCCCCCCN1C(=O)[C@@H](CC(=O)N2CCOCC2)C[C@@]2(C(=O)OC)C1=C[C@H](C(C)(C)C)O[C@@H]2C | / | 3.2 | / | / | -62.2 | /
O=C(COc1ccc(C(=O)O)cc1)Nc1cccc(C(F)(F)F)c1 | -11.8 | 3.5 | 1.0 | 12.8 | 15.2 | -3.5
COc1cc(NC(=O)C(C)Oc2ccccc2)ccc1NC(=O)COc1ccccc1 (stereo not given) | -16.0 | 0.2 | 1.8 | 31.9 | 15.6 | -6.7
CCCCNC(=S)N(C)/N=C/c1ccc(OCC(=O)Nc2ccc(OC)cc2)c(OC)c1 | 2.7 | 15.7 | 0.5 | 24.7 | 58.2* | 9.2
O=c1oc2c(CN3CCCCC3)c(O)ccc2cc1-c1nc2ccccc2[nH]1 | / | 3.1 | / | / | -0.1 | /
C=CCn1c(SCC(=O)c2cccs2)nc2sc(CC)cc2c1=O | 51.1* | 13.0 | 15.5 | 33.9 | 37.3 | 55.9*
Cc1ccccc1-n1c(=O)c(C#N)cc2c(=O)n3ccccc3nc21 | -8.9 | 7.6 | 0.9 | 48.5* | 6.0 | -11.9
O=C(Nc1nnc(-c2cccs2)o1)c1cccc(Oc2ccccc2)c1 | 8.3 | 36.2 | 2.2 | 42.1 | 34.0 | 4.6
O=C1ON=C(c2ccccc2)/C1=C/c1ccc(O)c(O)c1 | 2.4 | 5.0 | 27.7 | -6.2 | -16.7 | -6.8
O=c1[nH]c(/C=C\c2cccs2)nc(O)c1[N+](=O)[O-] | -0.8 | 11.3 | 0.3 | 64.8* | -1.8 | -7.4
O=C1c2cccnc2-c2ncccc21 | -9.4 | 1.1 | 2.6 | 53.6* | 0.6 | -1.9
Cc1cccc(S(=O)(=O)NC(=O)C2(C)CCN2C(=O)C2(c3ccc(Cl)cc3)CCC2)c1 (stereo not given) | / | 1.0 | / | / | 7.4 | /
CCOc1ccccc1NC(=O)C1CCCN(S(=O)(=O)c2cccc3cccnc23)C1 (stereo not given) | -22.9 | 4.5 | -4.4 | 38.2* | 15.7 | -32.0
Fc1ccc(NC(=S)N2CCN(c3cccc(C(F)(F)F)c3)CC2)cc1 | 1.4 | 4.9 | 0.7 | 13.3 | 18.9 | 5.3
O=C(OCC(=O)N1CCCCCC1)c1ccc([N+](=O)[O-])cc1Cl | -26.2 | 7.0 | 1.7 | 45.8* | 3.4 | 1.9
CC(=O)c1c2c3c(c(Br)ccc3n(C)c1=O)C(=O)c1ccccc1-2 | -4.0 | 4.4 | 5.1 | 55.8* | -3.4 | -18.3

Screens (PubChem BioAssay)
